Reference: ChEMBL document CHEMBL1629572 (Antimicrob Agents Chemother, 2009)
pIC50: −log10 of the molar value.

Columns and labels:
[1] = Inhibition of Influenza B virus (B/Mie/1/1993(Yamagata)) neuraminidase after 30 mins by fluorescence analysis
In short: (§1)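 Virus NA source was mixed with compound in 32.5 mM MES-NaOH pH 6.5 with 4 mM CaCl2 and preincubated 10 min at room temperature. Reaction ran 30 min at room temperature with 100 μM (final) 4-MU-NANA. Fluorescence was read at ex 360/em 460 nm, in triplicate. IC50 came from linear regression of residual activity against log concentration, using concentrations giving 10–90% residual activity.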

[2] = Inhibition of Influenza B virus (B/Aichi/186/2005(Yamagata)) neuraminidase after 30 mins by fluorescence analysis; in short: as §1
[3] = Inhibition of Influenza B virus (B/Brisbane/32/2002(Victoria) neuraminidase after 30 mins by fluorescence analysis; in short: as §1
[4] = Inhibition of Influenza B virus (B/Shiga/31/2002(Yamagata)) neuraminidase after 30 mins by fluorescence analysis; in short: as §1
Neuraminidase [5] = target: T1, Neuraminidase (Influenza A virus, UniProt B4URF0); assay: Inhibition of Influenza A virus (A/Saitama/07/2006(H3N2)) neuraminidase after 30 mins by fluorescence analysis
Neuraminidase [6] = target: T1, Neuraminidase; assay: Inhibition of Influenza A virus (A/Singapore/1/1957(H2N2)) neuraminidase after 30 mins by fluorescence analysis
[7] = Inhibition of Influenza B virus (B/Aichi/3/2006(Victoria)) neuraminidase after 30 mins by fluorescence analysis; in short: as §1
Neuraminidase [8] = target: T1, Neuraminidase; assay: Inhibition of Influenza A virus (A/R(duck/Mongolia/54/01-duck/Mongolia/47/01)([…])) neuraminidase after 30 mins by fluorescence analysis
[9] = Inhibition of Influenza B virus (B/Yamagata/145/2003(Victoria)) neuraminidase after 30 mins by fluorescence analysis; in short: as §1
Neuraminidase [10] = target: T1, Neuraminidase; assay: Inhibition of Influenza A virus (A/Tokushima/1/2005(H3N2)) neuraminidase after 30 mins by fluorescence analysis
Neuraminidase [11] = target: T1, Neuraminidase; assay: Inhibition of Influenza A virus (A/duck/England/1/1956(H11N6)) neuraminidase after 30 mins by fluorescence analysis
Neuraminidase [12] = target: T1, Neuraminidase; assay: Inhibition of Influenza A virus (A/Wisconsin/67/2005(H3N2)) neuraminidase after 30 mins by fluorescence analysis
Influenza A virus [13] = assay: Antiviral activity against Influenza A virus (A/Puerto Rico/8/1934(H1N1)) infected in mouse infection model at 0.3 umol/kg, itn administered 4 hrs pre-infection and at 4 hrs and 17 hrs post-infection up to 20 days; format: functional, organism-based
In short: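 BALB/c females, 5–6 weeks old, were anaesthetised and infected intranasally with 1,500 PFU/mouse A/PR/8/34 in PBS with 0.42% BSA. Three intranasal doses of 0.3 μmol/kg in saline (50 μl) were given at 4 h pre-infection and at 4 h and 17 h post-infection. Survival was read daily for 20 days, 10–12 mice per group.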

Neuraminidase [14] = target: T1, Neuraminidase; assay: Inhibition of Influenza A virus (A/duck/Hokkaido/84/2002(H5N3)) neuraminidase after 30 mins by fluorescence analysis
[15] = Inhibition of Influenza B virus (B/Yamagata/15/2002(Victoria)) neuraminidase after 30 mins by fluorescence analysis; in short: as §1
Neuraminidase [16] = target: T1, Neuraminidase; assay: Inhibition of Influenza A virus (A/duck/Ukraine/1/1963(H3N8)) neuraminidase after 30 mins by fluorescence analysis
Neuraminidase [17] = target: T1, Neuraminidase; assay: Inhibition of Influenza A virus (A/Okinawa/42/2004(H1N1)) neuraminidase after 30 mins by fluorescence analysis
Neuraminidase [18] = target: T1, Neuraminidase; assay: Inhibition of Influenza A virus (A/Wyoming/03/2003(H3N2)) neuraminidase after 30 mins by fluorescence analysis
Neuraminidase [19] = target: T1, Neuraminidase; assay: Inhibition of Influenza A virus (A/Saitama/80/2003(H3N2)) neuraminidase after 30 mins by fluorescence analysis
Neuraminidase [20] = target: T1, Neuraminidase; assay: Inhibition of Influenza A virus (A/California/07/2004(H3N2)) neuraminidase after 30 mins by fluorescence analysis
Neuraminidase [21] = target: T1, Neuraminidase; assay: Inhibition of Influenza A virus (A/Yamagata/32/1989(H1N1)) neuraminidase after 30 mins by fluorescence analysis
[22] = Inhibition of Influenza B virus (B/Yamagata/87/2004(Yamagata)) neuraminidase after 30 mins by fluorescence analysis; in short: as §1
[23] = Inhibition of Influenza B virus (B/Sapporo/29/2005(Yamagata)) neuraminidase after 30 mins by fluorescence analysis; in short: as §1
Neuraminidase [24] = target: T1, Neuraminidase; assay: Inhibition of Influenza A virus (A/New York/55/2004(H3N2)) neuraminidase after 30 mins by fluorescence analysis
Neuraminidase [25] = target: T1, Neuraminidase; assay: Inhibition of Influenza A virus (A/Shiga/5/2002(H3N2)) neuraminidase after 30 mins by fluorescence analysis
Neuraminidase [26] = target: T1, Neuraminidase; assay: Inhibition of Influenza A virus (A/Yamagata/2/2002(H3N2)) neuraminidase after 30 mins by fluorescence analysis
[27] = Inhibition of Influenza B virus (B/Saitama/01/2006(Victoria)) neuraminidase after 30 mins by fluorescence analysis; in short: as §1
Neuraminidase [28] = target: T1, Neuraminidase; assay: Inhibition of Influenza A virus (A/Kitakyushu/159/1993(H3N2)) neuraminidase after 30 mins by fluorescence analysis
[29] = Inhibition of Influenza B virus (B/Ohio/01/2005(Victoria)) neuraminidase after 30 mins by fluorescence analysis; in short: as §1
[30] = Inhibition of Influenza B virus (B/Yamagata/113/2005(Yamagata)) neuraminidase after 30 mins by fluorescence analysis; in short: as §1
Neuraminidase [31] = target: T1, Neuraminidase; assay: Inhibition of Influenza A virus (A/Puerto Rico/8/1934(H1N1)) neuraminidase after 30 mins by fluorescence analysis
Neuraminidase [32] = target: T1, Neuraminidase; assay: Inhibition of Influenza A virus (A/Yamagata/3/2002(H1N1)) neuraminidase after 30 mins by fluorescence analysis
Influenza A virus [33] = assay: Antiviral activity against Influenza A virus (A/Puerto Rico/8/1934(H1N1)) infected in mouse infection model at 95 ug/kg, itn administered 4 hrs pre-infection and at 4 hrs and 17 hrs post-infection up to 20 days; format: functional, organism-based
Neuraminidase [34] = target: T1, Neuraminidase; assay: Inhibition of Influenza A virus (A/Osaka/56/2004(H3N2)) neuraminidase after 30 mins by fluorescence analysis
[35] = Inhibition of Influenza B virus (B/Malaysia/2506/2004(Victoria)) neuraminidase after 30 mins by fluorescence analysis; in short: as §1
[36] = Inhibition of Influenza B virus (B/Akita/9/2003(Victoria)) neuraminidase after 30 mins by fluorescence analysis; in short: as §1
Neuraminidase [37] = target: T1, Neuraminidase; assay: Inhibition of Influenza A virus (A/Aichi/193/2004(H1N1)) neuraminidase after 30 mins by fluorescence analysis
[38] = Inhibition of Influenza B virus (B/Yamagata/398/2003(Victoria)) neuraminidase after 30 mins by fluorescence analysis; in short: as §1
[39] = Inhibition of Influenza B virus (B/Saitama/01/2005(Yamagata)) neuraminidase after 30 mins by fluorescence analysis; in short: as §1
Neuraminidase [40] = target: T1, Neuraminidase; assay: Inhibition of Influenza A virus (A/Yamagata/83/2006(H1N1)) neuraminidase after 30 mins by fluorescence analysis
Neuraminidase [41] = target: T1, Neuraminidase; assay: Inhibition of Influenza A virus (A/duck/Memphis/546/1974(H11N9)) neuraminidase after 30 mins by fluorescence analysis
Neuraminidase [42] = target: T1, Neuraminidase; assay: Inhibition of Influenza A virus (A/Wellington/1/2004(H3N2)) neuraminidase after 30 mins by fluorescence analysis

T1 sequence (B4URF0 whole entry): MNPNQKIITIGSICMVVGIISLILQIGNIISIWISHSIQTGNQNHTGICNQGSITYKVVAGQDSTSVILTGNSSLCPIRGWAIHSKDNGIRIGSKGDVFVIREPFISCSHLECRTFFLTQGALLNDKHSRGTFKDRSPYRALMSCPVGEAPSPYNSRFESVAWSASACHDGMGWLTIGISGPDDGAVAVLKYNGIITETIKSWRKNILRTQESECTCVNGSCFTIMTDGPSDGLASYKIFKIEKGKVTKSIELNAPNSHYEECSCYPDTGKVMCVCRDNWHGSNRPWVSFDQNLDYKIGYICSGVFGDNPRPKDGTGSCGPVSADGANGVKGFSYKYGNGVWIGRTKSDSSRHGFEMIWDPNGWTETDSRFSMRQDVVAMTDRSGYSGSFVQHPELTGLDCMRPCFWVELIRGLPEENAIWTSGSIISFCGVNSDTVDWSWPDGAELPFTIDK

What does the source list for `CCCCCCCC(=O)OC[C@@H](O)[C@@H](OC)[C@@H]1OC(C(=O)O)=C[C@H](NC(=N)N)[C@H]1NC(C)=O` [LANINAMIVIR OCTANOATE]?
pIC50 [1]: 5.16; pIC50 [2]: 5.45; pIC50 [3]: 5.00; pIC50 [4]: 4.98; pIC50 (Neuraminidase [5]): 7.20; pIC50 (Neuraminidase [6]): 6.89; pIC50 [7]: 4.86; pIC50 (Neuraminidase [8]): 6.56; pIC50 [9]: 4.80; pIC50 (Neuraminidase [10]): 6.88; pIC50 (Neuraminidase [11]): 6.58; pIC50 (Neuraminidase [12]): 6.73; Activity (Influenza A virus [13]): Non-toxic; pIC50 (Neuraminidase [14]): 6.34; pIC50 [15]: 5.16; pIC50 (Neuraminidase [16]): 5.98; pIC50 (Neuraminidase [17]): 6.20; pIC50 (Neuraminidase [18]): 6.94; pIC50 (Neuraminidase [19]): 7.41; pIC50 (Neuraminidase [20]): 6.87; pIC50 (Neuraminidase [21]): 6.05; pIC50 [22]: 5.11; pIC50 [23]: 5.44; pIC50 (Neuraminidase [24]): 6.87; pIC50 (Neuraminidase [25]): 7.19; pIC50 (Neuraminidase [26]): 7.33; pIC50 [27]: 4.34; pIC50 (Neuraminidase [28]): 6.66; pIC50 [29]: 4.89; pIC50 [30]: 5.46; pIC50 (Neuraminidase [31]): 6.03; pIC50 (Neuraminidase [32]): 6.15; Activity (Influenza A virus [33]): Non-toxic; pIC50 (Neuraminidase [34]): 6.89; pIC50 [35]: 4.95; pIC50 [36]: 4.86; pIC50 (Neuraminidase [37]): 6.01; pIC50 [38]: 4.91; pIC50 [39]: 5.44; pIC50 (Neuraminidase [40]): 6.13; pIC50 (Neuraminidase [41]): 6.45; pIC50 (Neuraminidase [42]): 6.80
